# Laboratory results as given in PMC5189983 (Biomaterials, 2016).
# Columns and labels:
# [1] = system: 2D2 CD4+ T cells; experiment: DC/2D2 T cell co-culture, T cell proliferation; assay type: cell-based, mice; details: 48 hours co-culture, dye dilution
# In short: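 Splenic CD11c+ DCs from female C57BL/6 mice were isolated by positive selection and plated at 100,000/well in RPMI 1640 with 10% FBS at 37°C and 5% CO2. They were stimulated with CpG (5 µg/mL) plus complex or free controls for 24 h. Splenic CD4+ T cells from 2D2 mice were isolated by negative selection and labelled with eFluor 670 dye. They were co-cultured with the DCs for 48 h, then stained with DAPI and anti-CD4, and dye dilution was read by flow cytometry.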
# [2] = system: EAE; experiment: EAE mouse model of MS; assay type: in vivo, C57BL/6 female mice; details: 50 µg free GpG on days 5, 10, and 15
Substance,CD4+ T cell proliferation [1],therapeutic effect relative to untreated mice [2]
5’-TCCATGACGTTCCTGACGTT-3’ [CpG],did not cause any proliferation,–
5’-TGACTGTGAAGGTTAGAGATGA-3’ (DNA TGACTGTGAAGGTTAGAGATGA; chemistry not given here) [GpG],–,no therapeutic effect
